Published values collected from several papers.
Protocols differ between the studies behind these lines.
Organism: Escherichia coli
Effect on: microbial killing

For CN[C@H](CC(C)C)C(=O)N[C@H]1C(=O)N[C@@H](CC(N)=O)C(=O)N[C@H]2C(=O)N[C@H]3C(=O)N[C@H](C(=O)N[C@H](C(=O)O)c4cc(O)cc(O)c4-c4cc3ccc4O)[C@H](O)c3ccc(c(Cl)c3)Oc3cc2cc(c3O[C@@H]2O[C@H](CO)[C@@H](O)[C@H](O)[C@H]2O[C@H]2C[C@](C)(N)[C@H](O)[C@H](C)O2)Oc2ccc(cc2Cl)[C@H]1O, the MBC was over 128 µM (broth dilution; ATCC 8739, ATCC8739).
COc1cc(Cc2cnc(N)nc2N)cc(OC)c1OC has an MBC of over 32 µg/mL (broth dilution; 48 h).
CCn1cc(C(=O)O)c(=O)c2cc(F)c(N3CCNCC3)cc21 has an MBC of 1 µM (broth dilution; ATCC 8739, ATCC8739).
The MBC of O=c1[nH]cc(F)c(=O)[nH]1 is reported as over 32 µg/mL (broth dilution; 48 h).
COc1c(C)c(OC)c(C(=O)/C=C/c2ccccc2)c(OC)c1C has an MBC of over 5000 µg/mL (broth dilution; ATCC25922).
With CO[C@H]1O[C@H](COC(c2ccccc2)(c2ccccc2)c2ccccc2)[C@@H](OC(=O)c2ccc(C(C)(C)C)cc2)[C@H](OC(=O)c2ccc(C(C)(C)C)cc2)[C@H]1OC(=O)c1ccc(C(C)(C)C)cc1 the MBC was 16 µg/mL (broth dilution).
For O=C(O)c1cn(C2CC2)c2cc(N3CCNCC3)c(F)cc2c1=O, the MBC was 0.25 µg/mL (broth dilution).
The MBC of COc1c(C)c(OC(=O)c2ccccc2)c(C)c(O)c1C(=O)/C=C/c1ccccc1 is reported as over 5000 µg/mL (broth dilution; ATCC25922).
N#CC(=Cc1cn(-c2ccccc2)nc1-c1ccccc1)C1=NC(=O)CS1 has an MBC of 0.25 µg/mL (broth dilution).
The MBC of CNC1=C([N+](=O)[O-])C2(C(=O)Nc3ccccc32)C2=C(O1)C(=O)c1ccccc1C2=O (stereo not drawn) is reported as at most 500 µg/mL (ATCC25922).
COc1c(C)c(OC(=O)c2ccc(C)cc2)c(C)c(O)c1C(=O)/C=C/c1ccccc1 has an MBC of over 5000 µg/mL (broth dilution; ATCC25922).
N#CC(=Cc1ccccc1O)C1=NC(=O)C(=Cc2cn(-c3ccccc3)nc2-c2ccccc2)S1 gave an MBC of 0.5 µg/mL (broth dilution).
